Lipid droplet = hepatic lipid droplet formation modulation. 240,000 tested, 0.4% active. AML12 mouse hepatocytes, oleate lipid droplets, BODIPY imaging. inhibition, % at 6.5 µM;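 active means lipid droplet intensity inhibited by at least 50%, with more than 500 cells counted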
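Assay system: AML12 mouse liver cells | Compound dosing: One dose, 6.5 µM compound | Read-out basis: Droplet intensity reduction, % inhibition | Measured by: Fluorescence imaging, 20x objective, two fields per well | Schedule: Overnight treatment with compound plus oleate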
RGS4 act = RGS4 potentiation or activation. HEK293 M3R/inducible RGS4, carbachol calcium flux Fluo4; active compounds read low. B-score at 10 µM. 310,000 tested, 0.92% active;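 active means B-score of the integrated calcium signal more than 4 SD below the library mean, with starting fluorescence not abnormally high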;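 further: negative B-score means reduced calcium response which marks RGS4 activation or potentiation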
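test system = HEK293 cells with stable M3R and inducible RGS4 | schedule = recording 10 s baseline at 1 Hz, 100 s post-agonist | technique = Fluo4-AM (2 µM) calcium-flux fluorescence, kinetic read | measure = Agonist-evoked peak-minus-minimum fluorescence over baseline, integrated ratio, B score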
MrgX1 agonist = activates human MrgX1 receptor signaling; B-score at 10 µM; MrgX1-HEK293 cells, Fluo-4 calcium fluorescence, agonist mode; active compounds read high; Q96LB2; 310,000 tested, 0.44% active;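 active means calcium response B-score plate-corrected fluorescence ratio at least 3 library SD, with starting fluorescence B-score inside 5 SD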
Target sequence (Q96LB2 whole entry, looked up): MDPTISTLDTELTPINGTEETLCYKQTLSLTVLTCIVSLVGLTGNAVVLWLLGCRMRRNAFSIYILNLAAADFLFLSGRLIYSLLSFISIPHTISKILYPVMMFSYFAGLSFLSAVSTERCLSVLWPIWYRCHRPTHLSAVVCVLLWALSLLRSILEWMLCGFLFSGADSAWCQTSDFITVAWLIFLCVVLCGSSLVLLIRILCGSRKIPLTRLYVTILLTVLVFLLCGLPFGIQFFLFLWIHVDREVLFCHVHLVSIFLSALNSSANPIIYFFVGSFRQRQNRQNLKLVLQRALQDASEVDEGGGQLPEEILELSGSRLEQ
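Material: MrgX1-expressing HEK293 cells / Dosing: compound as first of three additions / Incubation: overnight seeding, then 1 h dark dye loading / Signal: Fluo-4 NW calcium fluorescence / Evaluation: B-scored fluorescence response ratio / Benchmarks: positive and negative control wells on each plate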
MrgX1 allo act = allosterically activates human MrgX1 receptor signaling; Q96LB2; MrgX1-HEK293, Fluo-4 calcium flux, FDSS; active compounds read high; B-score at 10 µM; 310,000 tested, 0.63% active;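 active means plate-corrected calcium response at least 3 library SD above typical, normal starting fluorescence, not activating the receptor alone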;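 further: compound read alongside a low EC10 to EC30 dose of BAM8-22 agonist; peak minus trough fluorescence over baseline measured at the second addition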
RGS4 block = human RGS4 inhibition; P49798; HEK293 M3R/RGS4 inducible, Fluo-4 calcium flux; active compounds read high; triggered by carbachol at its EC20; B-score at 10 µM; 310,000 tested, 0.45% active;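 active means B-score, a plate-corrected calcium signal, over three deviations above library mean, with baseline fluorescence within five deviations of library mean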;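 further: RGS4 expression induced by doxycycline in cells with stable M3 receptor; B-score is computed from the integrated fluorescence ratio over baseline after carbachol; higher B-score means a larger calcium signal and so more RGS4 inhibition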
Target sequence (P49798 whole entry, looked up): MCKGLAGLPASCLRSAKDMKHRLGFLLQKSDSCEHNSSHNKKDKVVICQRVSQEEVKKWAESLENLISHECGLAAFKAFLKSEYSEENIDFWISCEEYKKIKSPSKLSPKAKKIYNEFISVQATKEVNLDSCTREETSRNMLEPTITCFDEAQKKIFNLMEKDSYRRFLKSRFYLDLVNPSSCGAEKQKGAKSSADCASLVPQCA
MrgX1 antag = antagonists of human MrgX1 receptor; Q96LB2; MRGX1-HEK293 calcium flux, Fluo-4, BAM8-22 antagonism; active compounds read low; B-score at 10 µM; 310,000 tested, 1.3% active; AID 588676;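 active means calcium-response B-score plate-corrected more than 3 library SD below zero, starting fluorescence within 5 deviations, no agonist response on first addition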;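 further: peak minus trough fluorescence over baseline after final BAM8-22 challenge near maximal dose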
RGS4 block valid = validation of RGS4 inhibitors; shares compounds with RGS4 block; HEK293 M3R/RGS4, carbachol calcium Fluo-4 fluorescence; carbachol added at its EC20; 0 = buffer wells, 100 = carbachol control; calcium response, % at 10 µM; 1,700 tested, 65% active;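 active means duplicate-averaged calcium response above the buffer-only control mean plus 5 SD of those controls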;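 further: integrated fluorescence ratio F max minus min over baseline F0; higher response in RGS4-induced cells means RGS4 inhibition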
RGS4 uninduced = counter-screen for RGS4 inhibitors: effect in non-induced cells; HEK293 M3R non-induced, carbachol calcium Fluo-4; submaximal (EC20) carbachol stimulus; buffer wells 0%, carbachol control wells 100%; 1,900 tested, 20% active; AID 493000; activity (percent), % at 10 µM; shares compounds with RGS4 block; call rule not given here;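 further: RGS4 induction absent so cells express M3R without RGS4; higher means more calcium signal and flags a non-specific hit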
M3R basal Ca ctr = second RGS4 inhibitor counter-screen in uninduced cells lacking carbachol; shares compounds with RGS4 block; HEK293 M3R/RGS4 non-induced, Fluo-4 calcium, no carbachol; normalised: buffer wells 0%, carbachol wells 100%; calcium response (agonist-mode artifact), % at 10 µM; 1,900 tested, 22% active;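 active means duplicate-averaged calcium rise in uninduced cells above buffer wells' mean plus 5 SD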
Large screens that a line does not name were inactive (follow-up assays come after a bar, where shown). A selection: hits, their analogues and other compounds. The true share with any hit is near 3.8%.

COc1ccc(OC)c(NC(=O)COC(=O)CNC(=O)c2ccc(OC)c(OC)c2)c1	none
CC(=C/C(=O)O)/C=C/c1ccco1	RGS4 block 5.4 | RGS4 block valid 7.0% | RGS4 uninduced inactive | M3R basal Ca ctr inactive
N#C/C(=C\c1ccc(-c2ccc([N+](=O)[O-])cc2)o1)C(=O)Nc1nc(-c2cccs2)cs1	none
O=C1N/C(=C/c2ccc(N3CCOCC3)o2)C(=O)N1c1ccccc1	none (no result: RGS4 act, RGS4 block)
COc1ccc([N+](=O)[O-])cc1/C=N/Nc1nc(N2CCCCC2)nc(N2CCCCC2)n1	RGS4 block 4.77 | RGS4 block valid 10.5% | RGS4 uninduced inactive | M3R basal Ca ctr inactive
O=C1ON=C(c2ccccc2)/C1=C/c1ccccc1	none | RGS4 block valid inactive | RGS4 uninduced inactive | M3R basal Ca ctr inactive
Cc1ccc(-c2cc(-c3ccc(F)cc3)nc(N)c2C#N)o1	RGS4 block 6 | RGS4 block valid inactive | RGS4 uninduced inactive | M3R basal Ca ctr inactive
CCOc1ccc(/C=N/NC(=O)c2nnn(-c3nonc3N)c2-c2ccc(OCC)cc2)cc1	none | RGS4 block valid inactive | RGS4 uninduced inactive | M3R basal Ca ctr inactive
COc1ccc(C(=O)c2sc(Nc3ccccc3)nc2N)cc1	none | RGS4 block valid inactive | RGS4 uninduced inactive | M3R basal Ca ctr inactive
CCOc1cccc(-c2c(C(=O)N/N=C/c3ccncc3)nnn2-c2nonc2N)c1	none | RGS4 block valid inactive | RGS4 uninduced inactive | M3R basal Ca ctr inactive
O=C(O)CSc1nc(-c2ccc(Cl)cc2)nc2c1oc1ccccc12	RGS4 block 4.8 | RGS4 block valid 9.0% | RGS4 uninduced inactive | M3R basal Ca ctr 7.0%
CCOC(=O)CSc1cc(=O)n(C)c2cc(Cl)ccc12	none (no result: Lipid droplet)
CCCCC1(C)OC(=O)C(=Cc2c[nH]c3ccccc23)C(=O)O1 (stereo not drawn)	none
COc1ccc(CNC(=S)Nc2ccccc2)cc1Cl	none (no result: Lipid droplet)
C#CCOCCOCCOCCNc1nc(N2CCN(C(=O)CCCCCCCCCCNC(=O)[C@@H](CCSC)n3cc(CCO)nn3)CC2)nc(N2CCN(C(=O)CCCCCCCCCCNC(=O)[C@H]([C@@H](C)CC)n3cc(CCCCN=C(N)N)nn3)CC2)n1	none (no result: Lipid droplet, RGS4 act, RGS4 block)
C/C=C\C(=O)Nc1cccc(C2=NOC3(C2)C[C@H](C(N)=O)N(C(=O)Cc2ccc([N+](=O)[O-])cc2)C3)c1 (stereo partly drawn)	none (no result: Lipid droplet)
CC1=NN(Cc2ccccc2)C(=O)C1C(c1ccc(Cl)cc1)C(C#N)C#N (stereo not drawn)	none | RGS4 block valid inactive | RGS4 uninduced inactive | M3R basal Ca ctr 7.0%
CC1CC(NC(=O)c2c(O)nc3sccn3c2=O)CC(C)(C)C1 (stereo not drawn)	RGS4 block 13.7 (no result: Lipid droplet) | RGS4 block valid 22.0% | RGS4 uninduced 48.5% | M3R basal Ca ctr inactive
O=C1c2cc(O)cc(O)c2C(=O)c2c1cc(O)c([C@@H](CO)CCO)c2O	RGS4 block 6.3 (no result: Lipid droplet) | RGS4 block valid 18% | RGS4 uninduced inactive | M3R basal Ca ctr 67%
O=c1[nH]c(=O)n(Cc2ccco2)c2c1C(C(F)(F)F)(C(F)(F)F)N=C(c1ccc(F)cc1)N2	none | RGS4 block valid inactive | RGS4 uninduced inactive | M3R basal Ca ctr inactive
CCOc1ccc(CCNC(=O)COC(=O)c2ccc(Cl)nc2)cc1OCC	none (no result: Lipid droplet)
O=Nc1ccc(NOC(=O)c2ccccc2)cc1	none
CCOc1ccc(OCC)c(NC(=O)C2CCCN(c3nc(C)cc(C)n3)C2)c1 (stereo not drawn)	none (no result: Lipid droplet)
Cc1cc(C)n(C(C[N+](=O)[O-])c2ccc(Cl)cc2)n1 (stereo not drawn)	RGS4 block 14 | RGS4 block valid 8.0% | RGS4 uninduced 44% | M3R basal Ca ctr 22%
COc1ccc(/C=N/NC(=O)c2cc(C34CC5CC(CC(C5)C3)C4)[nH]n2)cc1OC	none
CCOC(=O)c1cnc2ccc(C(=O)OC)cc2c1Nc1ccc(C(=O)O)cc1	none
CCOc1ccc2nc(Cl)c(/C=C/C(=O)c3ccco3)cc2c1	RGS4 block 9.5 | RGS4 block valid inactive | RGS4 uninduced 40% | M3R basal Ca ctr inactive
